Measurements of several laboratories.
Compare with care: the assays were run in different laboratories.
PDGFRA: Platelet-derived growth factor receptor alpha (PDGFRA, Homo sapiens, UniProt P16234)
PDGFRA D842V: Platelet-derived growth factor receptor alpha (PDGFRA, Homo sapiens, UniProt P16234, D842V)
PDGFRA V561D: Platelet-derived growth factor receptor alpha (PDGFRA, Homo sapiens, UniProt P16234, V561D)

SMILES | target | effect on | mode | technique | tested at | quantity | result
NS(=O)(=O)c1cc(NC(=O)Cc2ccccc2)ccc1Oc1cccc(Cl)c1 | PDGFRA | cell-free assay | – | competition with immobilised ligand | 1 µM | remaining binding | 80%
Cc1ccc(C(=O)NCc2ccsc2)cc1C#Cc1cn(C(C)C)c2ncnc(N)c12 | PDGFRA D842V | enzyme activity | inhibitor | – | 1 µM | activity vs control | 2%
Cc1cnc(NC2CCOCC2)nc1-n1cnc(C(=O)NC(CN)c2cc(F)cc(Cl)c2)c1 (stereo not drawn) | PDGFRA V561D | enzyme activity | inhibitor | radiometric | 1 µM | remaining activity | 100%
Cn1nc(C(=O)NCc2ccc(C(=O)O)cc2)cc1-c1ccc2[nH]ccc2c1 | PDGFRA | cell-free assay | – | competition with immobilised ligand | 0.1 µM | remaining binding | 100%
COc1cc(-c2cc(-c3ccc(N4CCNCC4)cc3)cnc2N)cc(OC)c1OC | PDGFRA V561D | enzyme activity | inhibitor | – | 1 µM | inhibition | 86%
Cc1cc(NC(=O)c2cccc3cc(-c4cccc5[nH]nc(N)c45)ccc23)ccc1F | PDGFRA V561D | enzyme activity | inhibitor | – | 0.1 µM | activity vs control | 4%
CCCOc1ccc(OC)c(F)c1C(=O)c1ccc(C(=O)N[C@@H]2CNC[C@H]2NC(=O)c2ccc3[nH]ncc3c2)cc1 | PDGFRA | enzyme activity | inhibitor | – | 10 µM | remaining activity | 89%
Cc1ccc(NC(=O)c2ccc(C)c(C(F)(F)F)c2)cc1C#Cc1nn(C2CCC(O)CC2)c2ncnc(N)c12 (stereo not drawn) | PDGFRA D842V | enzyme activity | inhibitor | – | 10 µM | remaining activity | 0%
CNC(=O)c1cc(Oc2ccc(NC(=O)Nc3ccc(Cl)c(C(F)(F)F)c3)cc2)ccn1 | PDGFRA D842V | enzyme activity | inhibitor | – | 0.3 µM | inhibition | 86%
